Assay [1] has as its system Enterococcus faecium. Briefly: Inhibition of purified Enterococcus faecium D359 His-tagged Aslfm assessed as residual activity preincubated at 250 uM for 2 mins prior to reaction initiation measured after 10 mins by UV/VIS spectrophotometry. The method, boiled down: (§1)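 His-tagged Aslfm in 100 mM Tris-HCl pH 8.0, 50 mM MgCl2, 2 mM phosphoenolpyruvate, 0.16 mM NADH, 1 mM ATP, 1 mM D-Asp, 0.005% Triton X-114, with pyruvate kinase and lactate dehydrogenase. Compound in DMSO was preincubated 2 min at 37 °C, and the reaction was started with 0.3 mM UM5K. A340 was followed for 10 min. Duplicates; residual activity is relative to DMSO controls.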

The test system of assay [2] is Enterococcus faecium. Briefly: Antimicrobial activity against Enterococcus faecium D344R after 18 hrs by macrodilution method.
Assay [3] has as its system Enterococcus faecium. Briefly: Competitive inhibition of purified Enterococcus faecium D359 His-tagged Aslfm preincubated at 1 uM for 2 mins prior to reaction initiation measured after 10 mins by time course assay. In a few lines: (§2)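 Coupled pyruvate kinase–lactate dehydrogenase assay at 37 °C monitored at 340 nm. Starting conditions: 100 µM ATP, 1 mM D-Asp, 300 µM UDP-MurNAc-pentapeptide, 2 mM phosphoenolpyruvate, 105 µM NADH, enzyme 0.75 or 1 µM, up to six inhibitor concentrations. Progress curves over 10–15 min were fitted to a […] mechanism, with enzyme constants fixed and inhibitor constants fitted. Ki was also measured at ATP 50 and 100 µM.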

The test system of assay [4] is Enterococcus faecium. Briefly: Inhibition of purified Enterococcus faecium D359 His-tagged Aslfm assessed as residual activity preincubated at 100 uM for 2 mins prior to reaction initiation measured after 10 mins by UV/VIS spectrophotometry. The method, boiled down: as §1
Assay [5] deals with Enterococcus faecium. Briefly: Antimicrobial activity against Enterococcus faecium E1636 after 18 hrs by broth microdilution method. The class given is functional. The following applies: E1636, 18 h. On the technique in general: In broth dilution the organism is exposed to a series of concentrations in liquid medium.
For assay [6], the system named is Enterococcus faecium. Briefly: Antimicrobial activity against Enterococcus faecium E1679 after 18 hrs by broth microdilution method. The class given is functional. The following applies: E1679, 18 h.
Assay [7] is described as follows: Inhibition of purified Enterococcus faecium D359 His-tagged Aslfm preincubated for 2 mins prior to reaction initiation measured after 10 mins by UV/VIS spectrophotometry. The method, boiled down:
as §1

Assay [8] concerns Enterococcus faecium. The experiment in a line: Binding affinity to purified Enterococcus faecium D359 His-tagged Aslfm by isothermal titration calorimetry method. The method, boiled down: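 The ligand (50 µM in buffer with 5% DMSO) was titrated into ~1 µM enzyme (5% DMSO) at 37 °C, 300 rpm, with 5–8 min intervals, to a final ratio of ~12:1. Data were corrected for ligand-into-buffer heats and fitted to a single-binding-site model.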
A general note: In ITC the heat of successive injections is recorded.

The test system of another assay is Enterococcus faecalis. The experiment in a line: Antimicrobial activity against Enterococcus faecalis ATCC 29212 after 18 hrs by broth microdilution method. The following applies: ATCC 29212, 18 h. In kind it is functional.
Assay [9] in a line: Binding affinity to purified Enterococcus faecium D359 His-tagged Aslfm by kinetic study. The following applies: in the assay text read “isothermal titration calorimetry” for “kinetic study”.
Assay [10] has as its system Enterococcus faecium. Briefly: Inhibition of purified Enterococcus faecium D359 His-tagged Aslfm assessed as residual activity preincubated at 50 uM for 2 mins prior to reaction initiation measured after 10 mins by UV/VIS spectrophotometry. In a few lines:
as §1

The subject of assay [11] is Enterococcus faecium. The experiment in a line: Antimicrobial activity against Enterococcus faecium D344R at 160 ug after 18 hrs by disk diffusion method.
Assay [12] relates to Enterococcus faecium. Briefly: Competitive inhibition of purified Enterococcus faecium D359 His-tagged Aslfm preincubated for 2 mins prior to reaction initiation measured after 10 mins by time course assay. The method, boiled down:
as §2

Assay [13] concerns Enterococcus faecium. The experiment in a line: Competitive inhibition of purified Enterococcus faecium D359 His-tagged Aslfm preincubated at 0.75 uM for 2 mins prior to reaction initiation measured after 10 mins by time course assay. In a few lines: as §2

Active and inactive are the calls of the source.

As a reminder, the MIC is the smallest concentration in the dilution series that meets the test's criterion for growth inhibition. A lower MIC goes with greater potency. One may read the Ki as a dissociation constant, usually derived from enzyme kinetics or from competition with a known ligand.

Regarding `CCCCN(CCCC)C(=O)c1cnc(N)o1`, the Activity in the assay with Enterococcus faecium [1] was determined as 94%. Further, the MIC against Enterococcus faecium [2] was greater than 200 µg/mL.

In the case of `Nc1nc(SCc2c(Cl)cccc2Cl)c2nc[nH]c2n1`, the inhibition result in the assay on Enterococcus faecium [3] was “Active”. The Activity in the assay with Enterococcus faecium [4] was found to be 47%. Also, the minimum inhibitory concentration (MIC) in the assay on Enterococcus faecium [5], in the assay on Enterococcus faecium [6] and against Enterococcus faecalis was greater than 64 µg/mL in each case. Moreover, the inhibitory constant (Ki) in assay [7] was found to be 3.2 µM; in [9], 5 µM. Besides, in the assay with Enterococcus faecium [8], the Kb was 2 ×10⁵ /M.

As for `Nc1nnc(P(=O)(c2ccccc2)c2ccccc2)s1`, the Activity in the assay with Enterococcus faecium [4] is 95%.

On to `Nc1nc(NCc2cccc(Cl)c2Cl)c2cn[nH]c2n1`, for which the Activity in the assay on Enterococcus faecium [4] turned out to be 86%.

For `CCN(Cc1ccncc1)C(=O)c1cnc(N)o1`, in the assay on Enterococcus faecium [1], the Activity came to 98%. In the assay on Enterococcus faecium [2], this compound yielded a minimum inhibitory concentration (MIC) greater than 200 µg/mL.

As to `Nc1ncc(C(=O)Nc2nc3ccccc3[nH]2)o1`, the Activity in the assay with Enterococcus faecium [1] was 90%. In the assay with Enterococcus faecium [2], this compound showed a minimal inhibitory concentration (MIC) greater than 200 µg/mL.

As for `Clc1ccc(CN(Cc2ccccc2)c2ncnc3[nH]cnc23)cc1`, the Activity in the assay with Enterococcus faecium [10] was found to be 110%.

As for `Nc1ncc(C(=O)N(Cc2ccccc2)Cc2ccccc2)s1`, the Activity in the assay with Enterococcus faecium [1] was 80%. In the assay with Enterococcus faecium [2], this compound yielded a minimal inhibitory concentration (MIC) greater than 200 µg/mL.

On to `Nc1ncc(-c2nnnn2-c2ccccc2)c(-c2ccccc2)n1`, for which the Activity with Enterococcus faecium [4] amounted to 92%.

With `CC1(C)S[C@@H]2[C@H](NC(=O)[C@H](N)c3ccccc3)C(=O)N2[C@H]1C(=O)O`, the “growth inhibition (GI)” value in the assay with Enterococcus faecium [11] was “inactive”.

For `Nc1nc(NCc2ccc3c(c2)OCO3)c2nc[nH]c2n1`, in the assay on Enterococcus faecium [4], the Activity came to 84%.

On to `CCCCN(Cc1ccccc1)C(=O)c1cnc(N)o1`, for which the Activity in the assay on Enterococcus faecium [1] is 75%. For the same compound, the MIC in the assay with Enterococcus faecium [2] was greater than 200 µg/mL.

For the compound `Nc1nc(NCc2c(F)cccc2F)c2cn[nH]c2n1`, the Activity in the assay with Enterococcus faecium [4] was 88%.

Consider `c1ccc(CN(Cc2ccccc2)c2ncnc3[nH]cnc23)cc1`, for which, in the assay with Enterococcus faecium [4], the Activity turned out to be 83%.

For `O=C(c1cnc(O)cn1)N(Cc1cccs1)CC1CCCO1` (stereo unspecified), the Activity in the assay with Enterococcus faecium [4] amounted to 93%.

Regarding `O=C(c1ccc(O)nc1)N(Cc1ccco1)Cc1cccs1`, in the assay on Enterococcus faecium [4], the Activity worked out at 93%.

`Nc1ncc(C(=O)N(Cc2cc(Br)cc(Br)c2)Cc2ccc3[nH]ccc3c2)o1`: the Activity with Enterococcus faecium [4] is 44%. Besides, the minimum inhibitory concentration (MIC) was greater than 64 µg/mL in the assay on Enterococcus faecium [5], greater than 64 µg/mL in the assay on Enterococcus faecium [6], greater than 64 µg/mL with Enterococcus faecalis and greater than 200 µg/mL against Enterococcus faecium [2]. Also, the inhibition result in the assay on Enterococcus faecium [12] is “Active”. Moreover, affinity in assay [7] was put at a Ki of 2.9 µM.

Consider `Nc1nc(NCc2ccc(Cl)c(Cl)c2)c2nc[nH]c2n1`, for which the Activity with Enterococcus faecium [4] was found to be 83%.

As to `Nc1nonc1-c1nc2ccccc2n1CC(=O)Nc1ccccc1`, the Activity in the assay on Enterococcus faecium [4] was 89%.

Take `Nc1ncc(C(=O)N(Cc2ccccc2)Cc2ccccc2)o1`: the MIC in the assay with Enterococcus faecium [5] was greater than 64 µg/mL; in the assay with Enterococcus faecium [6], greater than 64 µg/mL; in the assay on Enterococcus faecalis, greater than 64 µg/mL; against Enterococcus faecium [2], greater than 200 µg/mL. Further, the Ki in assay [7] came out at 44 µM; in assay [9], 5 µM. The same compound showed a Kb in the assay with Enterococcus faecium [8] of 2 ×10⁵ /M. The Activity in the assay with Enterococcus faecium [1] was 43%. For the same compound, the inhibition entry with Enterococcus faecium [13] is “Active”.

For the compound `Nc1nc(NCc2c(F)cccc2Cl)c2cn[nH]c2n1`, in the assay on Enterococcus faecium [4], the Activity worked out at 84%.

Take `Cc1ccc(F)c(CNc2nc(N)nc3[nH]ncc23)c1F`: in the assay with Enterococcus faecium [4], the Activity was 79%.

Consider `CS(=O)(=O)Nc1nc(CC(=O)N(Cc2cccs2)Cc2cccs2)cs1`, for which the Activity in the assay on Enterococcus faecium [4] turned out to be 91%.

As for `Nc1nc(NCc2ccc(Cl)cc2Cl)c2nc[nH]c2n1`, the Activity with Enterococcus faecium [4] turned out to be 85%.

With `Nc1ncc(C(=O)NCc2ccc3[nH]ccc3c2)o1`, in the assay on Enterococcus faecium [1], the Activity worked out at 79%. This compound also had an MIC against Enterococcus faecium [2] greater than 200 µg/mL.

In the case of `Nc1nc(SCc2ccc(Cl)cc2Cl)c2nc[nH]c2n1`, the Activity in the assay with Enterococcus faecium [4] worked out at 71%. The MIC with Enterococcus faecium [5], in the assay with Enterococcus faecium [6] and in the assay with Enterococcus faecalis was greater than 64 µg/mL each time. For the same compound, the inhibition entry in the assay on Enterococcus faecium [12] was “Active”. In addition, in [7], the affinity corresponds to a Ki of 35 µM.

On to `Nc1nc(NCc2cccnc2Cl)c2cn[nH]c2n1`, for which the Activity in the assay with Enterococcus faecium [4] is 87%.

`Nc1nc(NCc2ccc(Cl)cc2Cl)c2cn[nH]c2n1`: the Activity in the assay with Enterococcus faecium [4] came out at 69%. For the same compound, the MIC in the assay on Enterococcus faecium [5], with Enterococcus faecium [6] and against Enterococcus faecalis was greater than 64 µg/mL throughout. In the assay on Enterococcus faecium [12], the inhibition result was “Active”. The affinity in [7], expressed as Ki, was 22 µM.

With `OC(c1ccccc1)(c1ccccc1)c1c[nH]cn1`, the Activity in the assay on Enterococcus faecium [4] is 100%.

Regarding `Nc1nc(NCc2ccc(F)cc2F)c2cn[nH]c2n1`, in the assay with Enterococcus faecium [4], the Activity came to 93%.

Regarding `Cc1nc(N)sc1C(=O)N(Cc1ccccc1)Cc1ccccc1`, the Activity in the assay with Enterococcus faecium [1] was 82%. Besides, the MIC against Enterococcus faecium [2] was greater than 200 µg/mL.

For the compound `Nc1nc(NCc2ccc(Cl)s2)c2cn[nH]c2n1`, in the assay with Enterococcus faecium [4], the Activity is 74%.

Regarding `CN(C(=O)Cn1c(-c2nonc2N)nc2ccccc21)c1ccccc1`, in the assay with Enterococcus faecium [4], the Activity came out at 116%.

On to `Nc1ncc(C(=O)N(Cc2ccccn2)Cc2ccccn2)o1`, for which the Activity in the assay on Enterococcus faecium [1] came out at 74%. Moreover, the minimal inhibitory concentration (MIC) in the assay with Enterococcus faecium [2] is greater than 200 µg/mL.

On to `Clc1cccc(Cl)c1CN(Cc1ccccc1)c1ncnc2[nH]cnc12`, for which the Activity in the assay on Enterococcus faecium [10] was 94%.

As for `COc1ccc(CNc2nc(N)nc3[nH]cnc23)c(OC)c1`, the Activity in the assay with Enterococcus faecium [4] turned out to be 89%.

In the case of `Cc1ccc(-n2nnnc2-c2cn[nH]c2-c2cccc(C)c2)cc1`, the Activity in the assay on Enterococcus faecium [4] is 92%.

These data come from ChEMBL document CHEMBL2417449, “Discovery of the first inhibitors of bacterial enzyme D-aspartate ligase from Enterococcus faecium (Aslfm)” (Eur J Med Chem, 2013).
